Data published in ChEMBL document CHEMBL1143111, “Synthesis and antimicrobial activity of novel C-linked imidazole glycoconjugates” (Bioorg Med Chem Lett, 2008).
Values after ≈ are worked out from the molar mass of the structure shown. Active and inactive are the calls of the source. The rule behind the calls is not given here.

Assays:
[1] = system: Staphylococcus epidermidis; experiment: Antibacterial activity against Staphylococcus epidermidis by broth dilution method; format: functional
In short: (§1)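 Compounds and reference drugs were dissolved as stocks in 50% DMSO–water, then serially diluted twofold with culture medium, with bacterial inoculum added […], and the MIC was determined. Only compounds that gave a growth-inhibition zone in a prior agar cup diffusion screen went on to this broth dilution test.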

[2] = system: Bacillus subtilis; experiment: Antibacterial activity against Bacillus subtilis by broth dilution method; format: functional; in short: as §1
[3] = system: Escherichia coli; experiment: Antibacterial activity against Escherichia coli by broth dilution method; format: functional; in short: as §1
[4] = system: Aspergillus niger; experiment: Antifungal activity against Aspergillus niger by agar cup diffusion method; format: functional, organism-based
[5] = system: Saccharomyces cerevisiae; experiment: Antifungal activity against Saccharomyces cerevisiae by agar cup diffusion method; format: functional, organism-based
[6] = system: Klebsiella pneumoniae; experiment: Antibacterial activity against Klebsiella pneumoniae by broth dilution method; format: functional; in short: as §1
[7] = system: Staphylococcus aureus; experiment: Antibacterial activity against Staphylococcus aureus by broth dilution method; format: functional; in short: as §1
[8] = system: Pseudomonas aeruginosa; experiment: Antibacterial activity against Pseudomonas aeruginosa by broth dilution method; format: functional; in short: as §1
[9] = system: Rhizopus arrhizus; experiment: Antifungal activity against Rhizopus oryzae by agar cup diffusion method; format: functional, organism-based
[10] = system: Candida albicans; experiment: Antifungal activity against Candida albicans by agar cup diffusion method; format: functional, organism-based
[11] = Inhibition of bovine N-acetyl-beta-D-glucosaminidase; parameters: species or system Bos taurus

MIC [1]	MIC [2]	MIC [3]	MIC [6]	MIC [7]	MIC [8]	Ki [11]	SMILES	Activity [4]	Activity [5]	Activity [9]	Activity [10]
75 µg/mL (≈ 139 µM)	37.5 µg/mL (≈ 69.6 µM)	75 µg/mL (≈ 139 µM)	75 µg/mL (≈ 139 µM)	37.5 µg/mL (≈ 69.6 µM)	75 µg/mL (≈ 139 µM)	–	Cc1ccc(-n2c([C@H]3O[C@@H]4OC(C)(C)O[C@@H]4[C@H]4OC(C)(C)O[C@H]43)nc(-c3ccccc3)c2-c2ccccc2)cc1	inactive	inactive	inactive	inactive
150 µg/mL (≈ 320 µM)	150 µg/mL (≈ 320 µM)	150 µg/mL (≈ 320 µM)	75 µg/mL (≈ 160 µM)	150 µg/mL (≈ 320 µM)	37.5 µg/mL (≈ 80 µM)	–	CC1(C)O[C@H]2O[C@H](c3nc(-c4ccccc4)c(-c4ccccc4)n3Cc3ccccc3)[C@H](O)[C@H]2O1	inactive	inactive	inactive	inactive
75 µg/mL (≈ 139 µM)	150 µg/mL (≈ 277 µM)	75 µg/mL (≈ 139 µM)	150 µg/mL (≈ 277 µM)	150 µg/mL (≈ 277 µM)	37.5 µg/mL (≈ 69.4 µM)	–	Cc1cccc(-n2c(C3OC(C)(C)O[C@H]3[C@@H](O)[C@H]3COC(C)(C)O3)nc(-c3ccccc3)c2-c2ccccc2)c1 (some centres not stated)	inactive	inactive	inactive	inactive
75 µg/mL (≈ 163 µM)	75 µg/mL (≈ 163 µM)	75 µg/mL (≈ 163 µM)	75 µg/mL (≈ 163 µM)	75 µg/mL (≈ 163 µM)	75 µg/mL (≈ 163 µM)	–	OC[C@@H](O)[C@@H](O)[C@@H](O)[C@H](O)c1nc(-c2ccccc2)c(-c2ccccc2)n1Cc1ccccc1	inactive	inactive	inactive	inactive
75 µg/mL (≈ 183 µM)	150 µg/mL (≈ 365 µM)	75 µg/mL (≈ 183 µM)	75 µg/mL (≈ 183 µM)	150 µg/mL (≈ 365 µM)	150 µg/mL (≈ 365 µM)	–	Cc1ccc(-n2c([C@H]3COC(C)(C)O3)nc(-c3ccccc3)c2-c2ccccc2)cc1	inactive	inactive	inactive	inactive
150 µg/mL (≈ 277 µM)	75 µg/mL (≈ 139 µM)	75 µg/mL (≈ 139 µM)	75 µg/mL (≈ 139 µM)	75 µg/mL (≈ 139 µM)	75 µg/mL (≈ 139 µM)	–	Cc1ccc(-n2c(C3OC(C)(C)O[C@H]3[C@@H](O)[C@H]3COC(C)(C)O3)nc(-c3ccccc3)c2-c2ccccc2)cc1 (some centres not stated)	inactive	inactive	inactive	inactive
75 µg/mL (≈ 181 µM)	75 µg/mL (≈ 181 µM)	37.5 µg/mL (≈ 90.5 µM)	75 µg/mL (≈ 181 µM)	75 µg/mL (≈ 181 µM)	37.5 µg/mL (≈ 90.5 µM)	–	CC1(C)OC[C@H](c2nc(-c3ccccc3)c(-c3ccccc3)n2-c2ccc(F)cc2)O1	inactive	inactive	inactive	inactive
–	–	–	–	–	–	4 nM	CC(=O)N[C@H]1c2nc(CC(=O)O)cn2[C@H](CO)[C@H](O)[C@@H]1O [NAGSTATIN]	–	–	–	–
150 µg/mL (≈ 275 µM)	150 µg/mL (≈ 275 µM)	75 µg/mL (≈ 138 µM)	75 µg/mL (≈ 138 µM)	150 µg/mL (≈ 275 µM)	75 µg/mL (≈ 138 µM)	–	CC1(C)OC(c2nc(-c3ccccc3)c(-c3ccccc3)n2-c2ccc(F)cc2)[C@H]([C@@H](O)[C@H]2COC(C)(C)O2)O1 (some centres not stated)	inactive	inactive	inactive	inactive
150 µg/mL (≈ 277 µM)	75 µg/mL (≈ 139 µM)	75 µg/mL (≈ 139 µM)	75 µg/mL (≈ 139 µM)	75 µg/mL (≈ 139 µM)	37.5 µg/mL (≈ 69.4 µM)	–	CC1(C)OC(c2nc(-c3ccccc3)c(-c3ccccc3)n2Cc2ccccc2)[C@H]([C@@H](O)[C@H]2COC(C)(C)O2)O1 (some centres not stated)	inactive	inactive	inactive	inactive

SMILES	MIC [1]	MIC [2]	MIC [3]	MIC [6]	MIC [7]	MIC [8]	Ki [11]	Activity [4]	Activity [5]	Activity [9]	Activity [10]
CN[C@@H]1[C@H](O[C@H]2[C@H](O[C@H]3[C@H](O)[C@@H](O)[C@H](N=C(N)N)[C@@H](O)[C@@H]3N=C(N)N)O[C@@H](C)[C@]2(O)C=O)O[C@@H](CO)[C@H](O)[C@H]1O (stereo in doubt) [STREPTOMYCIN]	1.56 µg/mL (≈ 2.69 µM)	6.25 µg/mL (≈ 10.7 µM)	2.35 µg/mL (≈ 4.04 µM)	3.12 µg/mL (≈ 5.37 µM)	1.56 µg/mL (≈ 2.69 µM)	3.12 µg/mL (≈ 5.37 µM)	–	–	–	–	–
